Test results published in ChEMBL document CHEMBL1135613, “Soluble tetraarylporphyrin-platinum conjugates as cytotoxic and phototoxic antitumor agents” (J Med Chem, 2002).

What was measured:
Assay type in all cases: cell-based
Details in all cases: human
[1] = test system: TCC-SUP; assay: Cytotoxicity of compound was determined from treated to that of control TCC-SUP cells
In short: (§1)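 Kinetic (multiple-point) chemosensitivity assay: TCC-SUP cells (passage 56) seeded in microplates, drug added after 48 h at 1, 5 and 10 µM from 10 mM stocks, 0.1% (v/v) final solvent. Medium left unchanged; growth followed by absorbance at 578 nm up to 144 h. T/C corr. = (T−C0)/(C−C0)×100; cytocidal effect = (C0−T)/C0×100 when T<C0.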

[2] = test system: TCC-SUP; assay: Cytotoxicity of compound in dark was determined at 1 uM in TCC-SUP transitional bladder cancer cells; No statistically significant cytotoxicity
[3] = test system: TCC-SUP; assay: Cytotoxicity of compound in light was determined at 1 uM in TCC-SUP transitional bladder cancer cells; Marked light-induced toxicity
[4] = test system: TCC-SUP; assay: Cytotoxicity of compound in dark was determined at 10 uM in TCC-SUP transitional bladder cancer cells; No statistically significant cytotoxicity
[5] = test system: TCC-SUP; assay: Cytotoxicity of compound in dark was determined at 5 uM in TCC-SUP transitional bladder cancer cells; No statistically significant cytotoxicity
[6] = test system: TCC-SUP; assay: Photoxicity of compound in light was determined at 1 uM in TCC-SUP transitional bladder cancer cells; Marked light-induced toxicity
[7] = test system: TCC-SUP; assay: Cytotoxicity of compound was determined from treated to that of control on the proliferation of TCC-SUP cells at 5 uM; in short: as §1
[8] = test system: TCC-SUP; assay: Cytotoxicity of compound was determined from treated to that of control on the proliferation of TCC-SUP cells at 1 uM; in short: as §1
[9] = test system: TCC-SUP; assay: Cytocidal of compound was determined from 10 uM in TCC-SUP cells incubated for 144 hr; in short: as §1

## COCCOCCOc1ccc(-c2c3nc(c(-c4ccc(OCCOCCOC)cc4)c4ccc([nH]4)c(-c4ccc(OC(C(=O)O)C(=O)O)cc4)c4nc(c(-c5ccc(OCCOCCOC)cc5)c5ccc2[nH]5)C=C4)C=C3)cc1
[1]
  T/C corr: 37%
[2]
  Cytotoxicity: No effect
[3]
  Cytotoxicity: Marked light-induced toxicity

## COCCOCCOCCOCCOCCOCCOCCOCCOCCOCCOCCOCCOCCOCCOCCOCCOCCOc1ccc(-c2c3nc(c(-c4ccc(OCCOCCOCCOCCOCCOCCOCCOCCOCCOCCOCCOCCOCCOCCOCCOCCOCCOC)cc4)c4ccc([nH]4)c(-c4ccc(OC(C(=O)O)C(=O)O)cc4)c4nc(c(-c5ccc(OCCOCCOCCOCCOCCOCCOCCOCCOCCOCCOCCOCCOCCOCCOCCOCCOCCOC)cc5)c5ccc2[nH]5)C=C4)C=C3)cc1
[4]
  Cytotoxicity: No effect

## COCCOCCOCCOc1ccc(-c2c3nc(c(-c4ccc(OCCOCCOCCOC)cc4)c4ccc([nH]4)c(-c4ccc(OC(C(=O)O)C(=O)O)cc4)c4nc(c(-c5ccc(OCCOCCOCCOC)cc5)c5ccc2[nH]5)C=C4)C=C3)cc1
[5]
  Cytotoxicity: No effect
[1]
  T/C corr: 37%
[6]
  Cytotoxicity: Marked light-induced toxicity

## Diammine[2-(4-{10,15,20-tris[4-(1,4,7,10-tetraoxaundecyl)phenyl]porphyrin-5-yl}phenoxy)malonato]platinum-(II)
[7]
  T/C corr: 2.8%
[8]
  T/C corr: 26.2%
[9]
  Cytocidal effect: 17.1%
